Values after ≈ are worked out from the molar mass of the structure shown.
Columns and labels:
[1] = Terminal half life in wound interstitial fluid of diabetic patient with chronic wound infection at […], iv loading dose followed by […], iv BID for […] by microdialysis; format: ADME, organism-based; details: human
In short: (§1)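 Subcutaneous microdialysis probes (30 mm membrane, 20 kDa cutoff) placed before dosing, one within 10 cm of wound margin and one in uninfected thigh of the same limb. Patients given IV 100 mg load then 50 mg q12h.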

[2] = AUC (0 to 24 hrs) in wound interstitial fluid of diabetic patient with chronic wound infection at […], iv loading dose followed by […], iv BID for […] by microdialysis; format: ADME, organism-based; set-up: time < 24 hr, route intravenous; details: human; in short: as §1
[3] = Ratio of fAUC (0 to 24 hrs) in plasma of diabetic patient with chronic wound infection to MIC for methicillin-resistant Staphylococcus aureus; format: functional
In short: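 Same patients and IV regimen (100 mg load, then 50 mg q12h). Total plasma levels measured by HPLC over the 12-h steady-state interval were converted to free drug using a polynomial fit of ultrafiltration protein binding, measured in triplicate at 1, 6 and 12 h.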

[4] = AUC (0 to 24 hrs) in thigh interstitial fluid of diabetic patient with chronic wound infection at […], iv loading dose followed by […], iv BID for […] by microdialysis; format: ADME, organism-based; set-up: time < 24 hr, route intravenous; details: human; in short: as §1
[5] = fAUC (0 to 24 hrs) to MIC for Staphylococcus aureus infected in thigh of ICR mouse; format: functional, Thigh muscle
[6] = Drug recovery in thigh interstitial fluid of diabetic patient with chronic wound infection at […], iv loading dose followed by […], iv BID for 2 to 3 doses by microdialysis; format: ADME, organism-based; details: human, in vivo
In short: (§2)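 In vivo recovery by retrodialysis for each catheter after the final sampling. Perfusate was lactated Ringer's containing 500 μg/ml drug, perfused for 1 h at 2 μl/min. Recovery = 100 − (100 × Cdialysate/Cperfusate), measured by HPLC.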

[7] = Cmax in wound interstitial fluid of diabetic patient with chronic wound infection at […], iv loading dose followed by […], iv BID for […] by microdialysis; format: ADME, organism-based; set-up: route intravenous; details: human; in short: as §1
[8] = Cmax in plasma of diabetic patient with chronic wound infection at […], iv loading dose followed by […], iv BID for 2 to 3 doses by microdialysis; format: ADME, organism-based; set-up: route intravenous; details: human
In short: (§3)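 Eight adult diabetic patients; IV 100 mg loading dose over 1 h via peripheral vein, then 50 mg over 1 h every 12 h for 2–3 further doses. Heparinized venous blood from contralateral arm at 0–12 h over a steady-state interval; plasma stored −80°C; HPLC (linear 0.05–5 μg/ml). Noncompartmental analysis: Cmax by inspection, log-linear trapezoidal AUC0-24, t1/2 = 0.693/λz (≥3 terminal points), […].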

[9] = Drug penetration in blister fluid of healthy human at […], iv loading dose followed by […], iv BID for 2 to 3 doses by microdialysis; format: ADME, organism-based; details: in vivo
[10] = Volume of distribution at steady state in plasma of diabetic patient with chronic wound infection at […], iv loading dose followed by […], iv BID for 2 to 3 doses by microdialysis; format: ADME, organism-based; details: human, read-out: Vdss; in short: as §3
[11] = Ratio of AUC (0 to 24 hrs) in plasma diabetic patient with chronic wound infection to MIC for methicillin-resistant Staphylococcus aureus; format: functional
In short: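 Eight adult diabetic patients; tigecycline 100 mg IV over 1 h, then 50 mg over 1 h every 12 h for 2–3 more doses. Venous plasma was sampled over the 12-h steady-state interval and total drug measured by HPLC.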

[12] = Drug penetration in wound interstitial fluid of diabetic patient with chronic wound infection at […], iv loading dose followed by […], iv BID for […] by microdialysis; format: ADME, organism-based; details: human, in vivo
In short: (§4)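 Tissue penetration is interstitial AUC0-24 (wound or thigh, microdialysis, recovery-corrected) divided by free plasma AUC0-24 × 100. Free plasma values come from the protein-binding polynomial applied to total concentrations. Sampling over a 12-h steady-state interval after IV 100 mg load then 50 mg q12h. Sites were compared by t test or Mann-Whitney.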

[13] = Ratio of AUC (0 to 24 hrs) in patient with complicated skin and skin structure infections to MIC for Staphylococcus aureus; format: functional
[14] = Tmax in thigh interstitial fluid of diabetic patient with chronic wound infection at […], iv loading dose followed by […], iv BID for […] by microdialysis; format: ADME, organism-based; details: human; in short: as §1
[15] = fTmax in plasma of diabetic patient with chronic wound infection at […], iv loading dose followed by […], iv BID for 2 to 3 doses by microdialysis; format: ADME, organism-based; details: human
In short: (§5)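 Steady-state plasma after IV 100 mg loading then 50 mg every 12 h (1-h infusions) in diabetic patients. Total HPLC plasma levels converted to free using a polynomial fitted to ultrafiltration-derived percent unbound versus plasma concentration (y = y0 + a/x + b/x² + c/x³). Free-drug profiles analysed noncompartmentally; Cmax by visual inspection.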

[16] = Tmax in wound interstitial fluid of diabetic patient with chronic wound infection at […], iv loading dose followed by […], iv BID for […] by microdialysis; format: ADME, organism-based; details: human; in short: as §1
Plasma [17] = assay: AUC (0 to 24 hrs) in plasma of diabetic patient with chronic wound infection at […], iv loading dose followed by […], iv BID for 2 to 3 doses by microdialysis; format: ADME, organism-based; set-up: time < 24 hr, route intravenous; details: human, in vivo; in short: as §3
Plasma [18] = assay: Clearance at steady state in plasma of diabetic patient with chronic wound infection at […], iv loading dose followed by […], iv BID for 2 to 3 doses by microdialysis; format: ADME, organism-based; details: human, in vivo; in short: as §3
[19] = Cmax in thigh interstitial fluid of diabetic patient with chronic wound infection at […], iv loading dose followed by […], iv BID for […] by microdialysis; format: ADME, organism-based; set-up: route intravenous; details: human; in short: as §1
Plasma [20] = assay: fCmax in plasma of diabetic patient with chronic wound infection at […], iv loading dose followed by […], iv BID for 2 to 3 doses by microdialysis; format: ADME, organism-based; details: human, in vivo; in short: as §5
[21] = Terminal half life in thigh interstitial fluid of diabetic patient with chronic wound infection at […], iv loading dose followed by […], iv BID for […] by microdialysis; format: ADME, organism-based; details: human; in short: as §1
Staphylococcus aureus = assay: Antimicrobial activity against methicillin-resistant Staphylococcus aureus by CLSI method; format: functional
[22] = Terminal half life in plasma of diabetic patient with chronic wound infection at […], iv loading dose followed by […], iv BID for 2 to 3 doses by microdialysis; format: ADME, organism-based; details: human; in short: as §3
[23] = Drug recovery in wound interstitial fluid of diabetic patient with chronic wound infection at […], iv loading dose followed by […], iv BID for 2 to 3 doses by microdialysis; format: ADME, organism-based; details: human, in vivo; in short: as §2
[24] = Ratio of AUC (0 to 24 hrs) in thigh interstitial fluid of diabetic patient with chronic wound infection to MIC for methicillin-resistant Staphylococcus aureus; format: functional, Thigh muscle
[25] = Drug penetration in thigh interstitial fluid of diabetic patient with chronic wound infection at […], iv BID for […] by microdialysis; format: ADME, organism-based; details: human, in vivo; in short: as §4
[26] = Tmax in plasma of diabetic patient with chronic wound infection at […], iv loading dose followed by […], iv BID for 2 to 3 doses by microdialysis; format: ADME, organism-based; details: human; in short: as §3

CN(C)c1cc(NC(=O)CNC(C)(C)C)c(O)c2c1C[C@H]1C[C@H]3[C@H](N(C)C)C(O)=C(C(N)=O)C(=O)[C@@]3(O)C(O)=C1C2=O [TIGECYCLINE]
half-life [1]: 24.9 h | AUC at 24 h [2]: 2600 ng·h/mL | RatioAUC/MIC [3]: 22.1 | AUC at 24 h [4]: 2520 ng·h/mL | fAUC/MIC [5]: 5.7 | Activity [6]: 53.48% | Cmax [7]: 160 ng/mL | Cmax [8]: 420 ng/mL | Drug uptake [9]: 74% | Vd [10]: 3.95 L/kg | RatioAUC/MIC [11]: 33.25 | Drug uptake [12]: 100% | RatioAUC/MIC [13]: 17.9 | Tmax [14]: 3.38 h | Tmax [15]: 1.13 h | Tmax [16]: 4.38 h | AUC (Plasma [17]): 3990 ng·h/mL | CLss (Plasma [18]): 4.67 mL/min/kg | Cmax [19]: 180 ng/mL | Cmax_unbound (Plasma [20]): 160 ng/mL | half-life [21]: 16 h | MIC90 (Staphylococcus aureus): 0.12 µg/mL (≈ 0.205 µM) | half-life [22]: 9.73 h | Activity [23]: 57.03% | RatioAUC/MIC [24]: 21 | Drug uptake [25]: 98.94% | Tmax [26]: 1.13 h

Source: ChEMBL document CHEMBL1671769, “Tissue penetration and pharmacokinetics of tigecycline in diabetic patients with chronic wound infections described by using in vivo microdialysis” (Antimicrob Agents Chemother, 2010)
